Measurements as given in ChEMBL document CHEMBL5634107, “The design, synthesis, and inhibition of Clostridioides difficile spore germination by acyclic and bicyclic tertiary amide analogs of cholate” (Eur J Med Chem, 2023).

Columns and labels:
Clostridioides difficile [1] = experiment: Inhibition of spore germination in Clostridium difficile R20291 assessed as residual activity at 125 uM measured every minute for 2 hrs by absorbance based analysis relative to control; assay type: functional
How it was run: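 Single-concentration screen of R20291 spores (OD580 1.0) in 100 mM sodium phosphate, pH 6.0, with 5 mg/mL bicarbonate and 2.5% DMSO. Compound at 125 μM final, in triplicate, with 6 mM taurocholate and 12 mM glycine. OD580 is read each minute for 2 h, normalized to time zero, and compared with untreated spores.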

Clostridioides difficile [2] = experiment: Inhibition of spore germination in Clostridium difficile R20291 assessed as inhibition of spore germination measured every minute for 2 hrs by absorbance based analysis; assay type: functional, organism-based; details: R20291, 2 h
How it was run: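 Spores of strain R20291 diluted to OD580 1.0 in 100 mM sodium phosphate, pH 6.0, with 5 mg/mL sodium bicarbonate. Germinant is 6 mM taurocholate plus 12 mM glycine, with compound at various concentrations. OD580 is read every minute for 2 h and normalized to time zero. Value is fitted from percent germination versus log concentration.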

Row | Structure (SMILES) | Activity (Clostridioides difficile [1]) [%] | IC50 (Clostridioides difficile [2]) [µM]
1 | C[C@H](CCC(=O)N1CCCC1)[C@H]1CC[C@H]2[C@@H]3[C@H](O)C[C@@H]4C[C@H](O)CC[C@]4(C)[C@H]3C[C@H](O)[C@]12C | 29 | 38
2 | C[C@H](CCC(=O)N1CCc2ccccc2C1)[C@H]1CC[C@H]2[C@@H]3[C@H](O)C[C@@H]4C[C@H](O)CC[C@]4(C)[C@H]3C[C@H](O)[C@]12C | 78 | 
3 | C[C@H](CCC(=O)N1CCc2cc(F)ccc21)[C@H]1CC[C@H]2[C@@H]3[C@H](O)C[C@@H]4C[C@H](O)CC[C@]4(C)[C@H]3C[C@H](O)[C@]12C | 5 | 0.4
4 | C[C@H](CCC(=O)N1CCc2cc(Br)ccc2C1)[C@H]1CC[C@H]2[C@@H]3[C@H](O)C[C@@H]4C[C@H](O)CC[C@]4(C)[C@H]3C[C@H](O)[C@]12C | 100 | 
5 | C[C@H](CCC(=O)N1CCC(O)CC1)[C@H]1CC[C@H]2[C@@H]3[C@H](O)C[C@@H]4C[C@H](O)CC[C@]4(C)[C@H]3C[C@H](O)[C@]12C | 88 | 
6 | Cc1ccc2c(c1)CCCN2C(=O)CC[C@@H](C)[C@H]1CC[C@H]2[C@@H]3[C@H](O)C[C@@H]4C[C@H](O)CC[C@]4(C)[C@H]3C[C@H](O)[C@]12C | 100 | 
7 | C[C@H](CCC(=O)N1CCCCC1)[C@H]1CC[C@H]2[C@@H]3[C@H](O)C[C@@H]4C[C@H](O)CC[C@]4(C)[C@H]3C[C@H](O)[C@]12C | 15 | 37
8 | C[C@H](CCC(=O)N1CCc2ccccc21)[C@H]1CC[C@H]2[C@@H]3[C@H](O)C[C@@H]4C[C@H](O)CC[C@]4(C)[C@H]3C[C@H](O)[C@]12C | 4 | 1
9 | COc1ccc2c(c1)N(C(=O)CC[C@@H](C)[C@H]1CC[C@H]3[C@@H]4[C@H](O)C[C@@H]5C[C@H](O)CC[C@]5(C)[C@H]4C[C@H](O)[C@]13C)CC2 | 100 | 
10 | C[C@H](CCC(=O)N(C)c1ccccc1)[C@H]1CC[C@H]2[C@@H]3[C@H](O)C[C@@H]4C[C@H](O)CC[C@]4(C)[C@H]3C[C@H](O)[C@]12C | 31 | 32
11 | C[C@H](CCC(=O)N1CCc2cc(Cl)ccc21)[C@H]1CC[C@H]2[C@@H]3[C@H](O)C[C@@H]4C[C@H](O)CC[C@]4(C)[C@H]3C[C@H](O)[C@]12C | 70 | 
12 | C[C@H](CCC(=O)N1CCc2c(Cl)cccc21)[C@H]1CC[C@H]2[C@@H]3[C@H](O)C[C@@H]4C[C@H](O)CC[C@]4(C)[C@H]3C[C@H](O)[C@]12C | 95 | 
13 | C[C@H](CCC(=O)N1CCCc2ccccc21)[C@H]1CC[C@H]2[C@@H]3[C@H](O)C[C@@H]4C[C@H](O)CC[C@]4(C)[C@H]3C[C@H](O)[C@]12C | 17 | 22
14 | Cc1ccc2c(c1)CCN2C(=O)CC[C@@H](C)[C@H]1CC[C@H]2[C@@H]3[C@H](O)C[C@@H]4C[C@H](O)CC[C@]4(C)[C@H]3C[C@H](O)[C@]12C | 100 | 
15 | COc1ccc2c(c1)CCN(C(=O)CC[C@@H](C)[C@H]1CC[C@H]3[C@@H]4[C@H](O)C[C@@H]5C[C@H](O)CC[C@]5(C)[C@H]4C[C@H](O)[C@]13C)C2 | 100 | 
16 | CCN(CC)C(=O)CC[C@@H](C)[C@H]1CC[C@H]2[C@@H]3[C@H](O)C[C@@H]4C[C@H](O)CC[C@]4(C)[C@H]3C[C@H](O)[C@]12C | 0.05 | 29
17 | C[C@H](CCC(=O)N1CCc2cc(Br)ccc21)[C@H]1CC[C@H]2[C@@H]3[C@H](O)C[C@@H]4C[C@H](O)CC[C@]4(C)[C@H]3C[C@H](O)[C@]12C | 90 | 
